S100A4 MyoIIA – S100A4-myosin IIA interaction inhibition | S100A4/TAMRA-MyoIIA peptide fluorescence polarization | inhibition, % at 10.7 µM | P26447 | 360,000 compounds, 0.14% hits;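 active means mean inhibition of at least 70% across replicates, with every replicate also reaching that level; inconclusive means mean inhibition reaches 70% but some replicates fall short; inactive means mean inhibition below 70%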
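Test system: S100A4 monomer protein. Medium: HEPES buffer with Ca2+, pH 7.2. Reagent: fluorescent myosin IIA peptide, 5 nM. Compound dosing: single-point compound testing. Timing: 5 min between mix addition and reading. Benchmarks: DMSO neutral and TFP positive wells.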
RAD54 inh – inhibitors of human RAD54 branch migration | RAD54 Holliday junction branch migration, FAM/BHQ fluorescence | inhibition, % at 10.4 µM | 360,000 compounds, 0.14% hits;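 active means mean normalized replicate activity at least 40 and at least half of replicates scoring 40 or more; inconclusive means only one of the two criteria met; inactive means mean below 40 and under half of replicates reaching 40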;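 further: inhibitors cause a drop in the FAM fluorescence signal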
CASP6 VEID inh – blocks human caspase-6 cleavage activity; P55212; purified caspase-6, Z-VEID-R110 cleavage fluorescence; inhibition, % at 12.5 µM; 350,000 compounds, 0.53% hits; AID 686996;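 active means mean inhibition across replicates at least about 35%, with every replicate also reaching that limit, limit read from the data; inconclusive means only one of the two criteria met; inactive means neither criterion met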
Target sequence (P55212 24-179 limits assumed): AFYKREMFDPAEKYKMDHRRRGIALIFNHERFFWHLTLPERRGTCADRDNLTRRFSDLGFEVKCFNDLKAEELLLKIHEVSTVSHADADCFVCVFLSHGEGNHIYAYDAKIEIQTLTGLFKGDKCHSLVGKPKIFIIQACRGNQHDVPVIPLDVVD
Target sequence (P55212 194-293 limits assumed): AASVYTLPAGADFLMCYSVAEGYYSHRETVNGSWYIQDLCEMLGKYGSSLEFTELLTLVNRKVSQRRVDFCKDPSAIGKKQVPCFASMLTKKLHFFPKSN
XiGFP reactiv – reactivates the inactive X chromosome in mouse fibroblasts. XiGFP mouse fibroblasts, % GFP-positive cells imaging, 3 d; cells co-treated with 5-aza-dC sensitizer; scaled so ellipticine positive control = 100%. activation, % at 7.58 µM. 360,000 compounds, 0.055% hits;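 active means mean normalized replicate activation at least 10% and every replicate at or above 10%; inconclusive means only one of the two criteria met; inactive means mean below 10% and not all replicates reach 10%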
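assay system = SV40-immortalized XiGFP fibroblast cells, line 68-5-11 | buffer or medium = DMEM plus 5-aza-dC sensitizer | doses = single-point pinned compound dosing | times = 3-day compound exposure, then 15 min fixation at room temperature | benchmarks = positive control ellipticine, 6 µM final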
RAD52 inh – inhibitors of human RAD52 DNA annealing; P43351; recombinant RAD52 DNA annealing, FRET fluorescence; inhibition, % at 18.7 µM; 360,000 compounds, 0.46% hits; AID 651710;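 active means every replicate showing at least 50% inhibition; inconclusive means mean inhibition at least 50% but not in every replicate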
Target sequence (P43351 whole entry, looked up): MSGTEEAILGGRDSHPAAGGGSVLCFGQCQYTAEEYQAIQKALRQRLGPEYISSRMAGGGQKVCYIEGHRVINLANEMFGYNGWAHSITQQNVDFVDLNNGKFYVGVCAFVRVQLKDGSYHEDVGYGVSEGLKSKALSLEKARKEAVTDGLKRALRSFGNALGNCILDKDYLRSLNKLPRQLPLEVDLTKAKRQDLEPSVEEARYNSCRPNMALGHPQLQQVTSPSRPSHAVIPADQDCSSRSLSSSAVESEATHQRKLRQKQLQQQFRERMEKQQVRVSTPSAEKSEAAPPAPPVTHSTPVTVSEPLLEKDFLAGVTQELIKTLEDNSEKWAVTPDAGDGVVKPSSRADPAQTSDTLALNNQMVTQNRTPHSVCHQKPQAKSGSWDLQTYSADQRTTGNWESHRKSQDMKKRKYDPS
AF4-AF9 inh – blocks AF4 peptide binding to human AF9. P42568. AlphaScreen, biotin-AF4 peptide binding to FLAG-AF9. inhibition, % at 10 µM. 350,000 compounds, 0.47% hits. AID 651704;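 active means every replicate reaching a set inhibition limit, whatever the replicate mean, cut at about 25% in these data; inconclusive means mean inhibition reaches that limit but some replicates miss it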
Large screens that a line does not name were inactive; ! = not confirmed by another sample. Only some compounds are listed: those with a hit (about 1.3% of all), similar ones and a draw of the others.

O=C(NCc1ccccc1Cl)NCc1ccccc1Cl	AF4-AF9 inh 32 (no result: RAD54 inh)
COc1ccccc1C#Cc1ccc([C@@H]2[C@@H](CO)N3CCCCN(C(=O)C4CCCC4)C[C@H]23)cc1	RAD52 inh 62 (no result: XiGFP reactiv)
CC[C@H](C)[C@H](NC(N)=O)C(=O)Nc1ccc(NC(C)=O)cc1	AF4-AF9 inh 96
N#Cc1ccc(-c2ccc(C3[C@@H]4CN(C(=O)Nc5ccc(C(F)(F)F)cc5)C[C@H]3N4)cc2)cc1 (stereo not given in full)	RAD52 inh 80! (no result: RAD54 inh)
COc1ccc(NC(=O)N(C)C[C@H]2Oc3ncc(C#C[C@H](C)O)cc3C(=O)N([C@@H](C)CO)C[C@@H]2C)cc1	none
CN(C)c1cc(N/N=C\c2ccccc2)nc(N(C)C)n1	AF4-AF9 inh 26 (no result: RAD54 inh)
COc1ccccc1N=Nc1ccc(O)c2ncccc12	CASP6 VEID inh 54, AF4-AF9 inh 72
C[C@@H]1CCCCO[C@@H](CN(C)Cc2ccc3c(c2)OCO3)[C@H](C)CN([C@H](C)CO)C(=O)c2cc(NC(=O)Nc3ccc4c(c3)OCO4)ccc2O1	AF4-AF9 inh 32.0
COc1ccc(-n2nc3c(c2NC(=O)c2c(-c4ccccc4Cl)noc2C)CS(=O)(=O)C3)cc1	CASP6 VEID inh 42 (no result: XiGFP reactiv)
CC(=O)c1coc2c1cc(O)c1ccccc12	none (no result: S100A4 MyoIIA, CASP6 VEID inh, XiGFP reactiv, RAD52 inh, AF4-AF9 inh)
O=C(CSc1nnc2ccccn12)NC(=O)c1ccccc1Cl	CASP6 VEID inh 38.7
COc1ccc(/C=C/C(=O)C23CC4CC(CC(C4)C2)C3)cc1CN1CCOCC1	AF4-AF9 inh 26 (no result: RAD54 inh)
O=C(N[C@H]1CC[C@@H](CC(=O)N2CCc3ccccc3C2)O[C@H]1CO)C1CCC1	none
C[C@H](CO)N1C[C@H](C)[C@H](CN(C)S(=O)(=O)c2ccc(Cl)cc2)Oc2ccc(NS(=O)(=O)c3ccccc3)cc2CC1=O	none (no result: S100A4 MyoIIA, CASP6 VEID inh, RAD52 inh, AF4-AF9 inh)
Cc1noc(C)c1S(=O)(=O)Nc1ccc2c(c1)C(=O)N([C@H](C)CO)C[C@@H](C)[C@@H](CN(C)S(=O)(=O)c1ccccc1)OCCCC[C@H](C)O2	none
C[C@@H]1CN([C@H](C)CO)C(=O)Cc2cc(NS(=O)(=O)c3ccccc3)ccc2O[C@@H]1CN(C)Cc1ccccc1	S100A4 MyoIIA 79
COc1ccc(CN(C)C[C@@H]2OCCCC[C@@H](C)Oc3ccc(NC(=O)Nc4ccc5c(c4)OCO5)cc3C(=O)N([C@H](C)CO)C[C@H]2C)cc1	RAD52 inh 54.5
O=C(C[C@@H]1C=C[C@@H](NC(=O)c2ccc(F)cc2)[C@@H](CO)O1)NCc1ccncn1	CASP6 VEID inh 87
O=c1oc(-c2cccnc2)nc2ccccc12	none (no result: S100A4 MyoIIA, CASP6 VEID inh, XiGFP reactiv, RAD52 inh, AF4-AF9 inh)
O=C(/C=C/c1ccccc1)OCC(=O)N1CCCC1	none
COc1cccc(NC(=O)N[C@@H]2C=C[C@@H](CC(=O)NCc3ccncn3)O[C@@H]2CO)c1	S100A4 MyoIIA 90
CCCOc1ccc(/C=N/O)cc1	none (no result: S100A4 MyoIIA, CASP6 VEID inh, XiGFP reactiv, RAD52 inh, AF4-AF9 inh)
C[C@@H]1CCCCO[C@@H](CN(C)C(=O)c2ccccc2)[C@H](C)CN([C@@H](C)CO)C(=O)c2cc(NC(=O)C3CCCCC3)ccc2O1	none
Cc1ccccc1-c1ccc([C@@H]2[C@H](CO)N3C(=O)CN(C(=O)c4cccnc4)C[C@@H]23)cc1	none (no result: S100A4 MyoIIA, RAD54 inh, CASP6 VEID inh, RAD52 inh, AF4-AF9 inh)
COCC(=O)Nc1ccc2c(c1)OC[C@H](C)N(CCC(F)(F)F)C[C@@H](C)[C@H](OC)CN(C)C2=O	none
C[C@@H]1CN([C@@H](C)CO)C(=O)c2cc(NC(=O)Nc3ccc4c(c3)OCO4)ccc2O[C@@H](C)CCCCO[C@@H]1CN(C)Cc1ccc2c(c1)OCO2	none
CN(c1ccccc1)S(=O)(=O)c1cccc(C(=O)OCC(=O)Nc2ccc(C(N)=O)cc2)c1	CASP6 VEID inh 40.0
CO[C@@H]1CN(C)C(=O)c2cc(NC(=O)c3ccc(F)cc3)ccc2OC[C@@H](C)N(C(C)=O)C[C@H]1C	none
N=c1c2c(ncn1Cc1ccco1)Oc1c(ccc3ccccc13)C2c1ccccc1 (stereo not given)	none (no result: S100A4 MyoIIA, RAD54 inh, CASP6 VEID inh, RAD52 inh, AF4-AF9 inh)
CCOc1cc(C(N)=O)cc(Cl)c1OCc1ccccc1	none
C#CCn1c(=NC(=O)c2ccco2)sc2cccc(Cl)c21	AF4-AF9 inh 31 (no result: RAD54 inh)
C[C@@H]1CN([C@@H](C)CO)S(=O)(=O)c2ccc(C3=CCCCC3)cc2O[C@@H]1CN(C)Cc1cncnc1	none
C[C@H](CO)N1C[C@H](C)[C@@H](CN(C)Cc2ccc(Cl)c(Cl)c2)Oc2c(NS(=O)(=O)c3ccc(Cl)cc3)cccc2C1=O	none (no result: CASP6 VEID inh)
O=S(=O)(CCN1C=CC(C(F)(F)F)=NCC1)c1ccc(Cl)cc1Cl	AF4-AF9 inh 44
C[C@H](CO)N1C[C@H](C)[C@H](CN(C)C)Oc2ccc(NS(=O)(=O)c3ccccc3)cc2CC1=O	S100A4 MyoIIA 95
CCOC(=O)/C(C#N)=C/Nc1ccccc1NS(=O)(=O)c1cccc(C(C)=O)c1	CASP6 VEID inh 38
CCOc1c2ccc(C(=O)NCCc3ccc(C)cc3)cc2nn1CC	none
CCCC#Cc1ccc2c(c1)O[C@H](CN(C)Cc1ccccc1)[C@H](C)CN([C@H](C)CO)S2(=O)=O	none (no result: S100A4 MyoIIA, RAD54 inh, CASP6 VEID inh, RAD52 inh, AF4-AF9 inh)
CC(C)CN(C(=O)COC(=O)c1ccc([N+](=O)[O-])s1)c1c(N)n(Cc2ccccc2)c(=O)[nH]c1=O	CASP6 VEID inh 82
CCN(C(=O)CSc1nc2ccc(OC)cc2[nH]1)c1c(N)n(Cc2ccccc2)c(=O)[nH]c1=O	none
CC(C)(C)c1ccc(C(=O)Nc2nnc(Cc3c[nH]c4ccccc34)s2)cc1	none (no result: S100A4 MyoIIA, CASP6 VEID inh, RAD52 inh, AF4-AF9 inh)
COCC#Cc1cnc2c(c1)C(=O)N([C@H](C)CO)C[C@H](C)[C@H](CN(C)C(=O)C1CCC1)O2	S100A4 MyoIIA 133.2
COc1cc2c(cc1OC)/C(=C/C(=O)c1ccc(F)cc1)NCC2	CASP6 VEID inh 44
CCN(CC)CCCOC(=O)c1ccc(OC)cc1O	none (no result: RAD54 inh)
COc1cccc(S(=O)(=O)Nc2ccc3c(c2)C(=O)N(C)[C@H]2CC[C@H](CC(=O)NCC4CCCCC4)O[C@H]2CO3)c1	none (no result: CASP6 VEID inh)
CN(C)CC/C=C1/c2ccccc2COc2ccc(CC(=O)O)cc21	S100A4 MyoIIA 166
C[C@H](CO)N1C[C@H](C)[C@@H](CN(C)Cc2ccccc2)OCCCC[C@H](C)Oc2ccc(NC(=O)Nc3ccc4c(c3)OCO4)cc2C1=O	none
O=C1O[C@@H](c2ccccc2)[C@@H](c2ccccc2)N2[C@@H](c3ccccc3OCCO)[C@]3(C(=O)Nc4ccc(C#CCCO)cc43)[C@@H](C(=O)N3CCN(c4ncccn4)CC3)[C@H]12	RAD52 inh 76.2 (no result: XiGFP reactiv)
COc1cc(F)c(C2=CC(=O)C[C@H](c3ccc4c(c3)OCO4)C2)cc1F	none
CC(C)NC(=O)N(C)C[C@@H]1Oc2c(N)cccc2C(=O)N(C)C[C@H]1C	none (no result: S100A4 MyoIIA, RAD54 inh, CASP6 VEID inh, RAD52 inh, AF4-AF9 inh)
CN(C)CCCNC(=O)C[C@H]1C=C[C@H](NS(=O)(=O)c2ccc(F)cc2)[C@H](CO)O1	none

Screens (PubChem BioAssay)
